Laboratory results reported in the array DNA melting data of Ke et al. (doi:10.1101/2024.01.08.574731).

How the values were obtained:
[1] = folding enthalpy; higher = less favourable; fluorescence melt of hairpins on a sequencing array, two-state fit; settings: sodium 0.088 M
Procedure, shortened: (§1)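 With Cy3 and quencher oligos annealed, library hairpins on a sequenced MiSeq flow cell were imaged for Cy3 fluorescence in 50 mM Na-HEPES pH 8.0, 25 mM NaCl, in 2.5 °C steps up to 60 °C. Melting temperature and folding enthalpy were derived from bootstrapped two-state fits of signals normalised to pre-quench Cy3 and to control constructs. Four replicates were combined by inverse variance, with fitted temperatures raised by 9.35 °C to match UV melts.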

[2] = melting temperature; fluorescence melt of hairpins on a sequencing array, two-state fit, raised by 9.35 °C to match UV melts; settings: sodium 0.088 M
Procedure, shortened: as §1

Row | Sequence | folding enthalpy [1] | Tm [2]
1 | GTCCGTGGAAACACGAAC ((.((((....)))).)) | -21 kcal/mol | 39.7 °C
2 | GTCCTACGAAAGTACGAC (((.(((....))).))) | -24.9 kcal/mol | 35.2 °C
3 | GTCCTAGGAAACTGGGAC ((((.((....)).)))) | -37.8 kcal/mol | 49.4 °C
4 | GTCCTATCGAAAGATGAC (((..(((....)))))) | -8.25 kcal/mol | 23.4 °C
5 | GTCCTCGAAAGAGAAGAC ((((((....)))..))) | -19.8 kcal/mol | 32.2 °C
6 | GTCCTCGAAAGAGCTGAC ((((((....)))..))) | -12.4 kcal/mol | 29.5 °C
7 | GTCCTCGAAAGAGGAGAC ((((((....)))..))) | -10.2 kcal/mol | 47.8 °C
8 | GTCCTCGAAAGAGTGAC ((((((....))).))) | -25.7 kcal/mol | 46.3 °C
9 | GTCCTCGAAAGAGTTGAC ((((((....)))..))) | -10.7 kcal/mol | 31.2 °C
10 | GTCCTGCGAAAGCAAGAC (((.(((....))).))) | -23.3 kcal/mol | 48.1 °C
11 | GTCGAACGAAAGTTAGAC (((.(((....))).))) | -33.1 kcal/mol | 52.6 °C
12 | GTCGAACGAAAGTTGGAC (((.(((....))).))) | -46.4 kcal/mol | 50.6 °C
13 | GTCGAAGGAAACTTCAAC ((.((((....)))).)) | -12.4 kcal/mol | 26.9 °C
14 | GTCGAAGGAAACTTTGAC (((.(((....))).))) | -31.1 kcal/mol | 44.5 °C
15 | GTCGACGAAAGTCGAGAC ((((((....)))..))) | -9.56 kcal/mol | 51.9 °C
16 | GTCGACGAAAGTCGCGAC ((((((....)))..))) | -12.6 kcal/mol | 57.4 °C
17 | GTCGAGCGAAAGCTGGAC (((.(((....))).))) | -28.9 kcal/mol | 56.1 °C
18 | GTCGAGCGAAAGCTTGAC (((.(((....))).))) | -35.4 kcal/mol | 63.9 °C
19 | GTCGAGGAAACTCGAC ((((((....)))))) | -45.2 kcal/mol | 63.3 °C
20 | GTCGAGGCGAAAGCCGAC (((..(((....)))))) | -9.98 kcal/mol | 51 °C
21 | GTCGAGGGAAACCTCGGC (.(((((....))))).) | -35.8 kcal/mol | 57.3 °C
22 | GTCGAGGGAAACCTTGAC (((.(((....))).))) | -38.5 kcal/mol | 48.7 °C
23 | GTCGAGGGAAACTTCGAC (((((.(....).))))) | -42.6 kcal/mol | 49.6 °C

Row | Sequence | folding enthalpy [1] | Tm [2]
24 | GTCGAGGGAAACTTCGGC (.(((.(....).))).) | -24.6 kcal/mol | 36.4 °C
25 | GTCGAGTCGAAAGACGAC (((..(((....)))))) | -10.7 kcal/mol | 47 °C
26 | GTCGATCGAAAGATGAC (((.(((....)))))) | -26.9 kcal/mol | 43.7 °C
27 | GTCGATGGAAACATCAAC ((.((((....)))).)) | -17.6 kcal/mol | 34.7 °C
28 | GTCGCAACGAAAGTTGAC (((..(((....)))))) | -12.1 kcal/mol | 29.4 °C
29 | GTCGCAGGAAACCGCGAC (((((.(....).))))) | -43.1 kcal/mol | 58.9 °C
30 | GTCGCAGGAAACTGTGGC (.(.(((....))).).) | -29.9 kcal/mol | 42.8 °C
31 | GTCGCCGAAAGGCATGAC ((((((....)))..))) | -13.2 kcal/mol | 40.7 °C
32 | GTCGCCGAAAGGCCCGAC ((((((....)))..))) | -11.6 kcal/mol | 37.4 °C
33 | GTCGCCGAAAGGCCGGAC ((((((....)))..))) | -13.1 kcal/mol | 41.6 °C
34 | GTCGCCGGAAACAGCGAC (((((.(....).))))) | -44.9 kcal/mol | 54.9 °C
35 | GTCGCCGGAAACGGTGAC (((.(((....))).))) | -41.5 kcal/mol | 63.7 °C
36 | GTCGCGGCGAAAGCCGAC (((..(((....)))))) | -7.7 kcal/mol | 42.2 °C
37 | GTCGCTCGAAAGAGAGAC (((.(((....))).))) | -42.9 kcal/mol | 58.4 °C
38 | GTCGCTGGAAACAGTGAC (((.(((....))).))) | -50.4 kcal/mol | 54.9 °C
39 | GTCGCTGGAAACGGCGAC (((((.(....).))))) | -43.8 kcal/mol | 65.7 °C
40 | GTCGGAGAAATCCGAC ((((((....)))))) | -35.7 kcal/mol | 61.7 °C
41 | GTCGGAGGAAACTCCAAC ((.((((....)))).)) | -22.7 kcal/mol | 35.5 °C
42 | GTCGGCCCGAAAGGGGAC (((..(((....)))))) | -12.6 kcal/mol | 43.3 °C
43 | GTCGGCCGAAAGGCGAC (((.(((....)))))) | -21.9 kcal/mol | 67.2 °C
44 | GTCGGCGAAAGCCGCGAC ((((((....)))..))) | -11.6 kcal/mol | 57.7 °C
45 | GTCGGCGCGAAAGCGGAC (((..(((....)))))) | -13.8 kcal/mol | 45.6 °C
46 | GTCGGGAAACCGAC (((((....))))) | -24.2 kcal/mol | 66 °C

Row | Sequence | folding enthalpy [1] | Tm [2]
47 | GTCGGGGGAAACCCTGGC (.(.(((....))).).) | -21.8 kcal/mol | 43.9 °C
48 | GTCGGGGGAAACTCCGAC (((((.(....).))))) | -44.7 kcal/mol | 57.6 °C
49 | GTCGGTCGAAAGACGAC (((.(((....)))))) | -29.2 kcal/mol | 55.1 °C
50 | GTCGGTGGAAACACCGGC (.(((((....))))).) | -23.8 kcal/mol | 63.2 °C
51 | GTCGGTGGAAACATCGGC (.((.((....)).)).) | -26.2 kcal/mol | 44.4 °C
52 | GTCGTAACGAAAGTTGAC (((..(((....)))))) | -22.4 kcal/mol | 35.8 °C
53 | GTCGTACGAAAGTAAGAC (((.(((....))).))) | -33.2 kcal/mol | 52.1 °C
54 | GTCGTCCGAAAGGAAGAC (((.(((....))).))) | -33 kcal/mol | 55.9 °C
55 | GTCGTCGAAAGACCAGAC ((((((....)))..))) | -16.6 kcal/mol | 34.9 °C
56 | GTCGTCGAAAGACCGGAC ((((((....)))..))) | -16.9 kcal/mol | 37.4 °C
57 | GTCGTCGAAAGACGAGAC ((((((....)))..))) | -10.8 kcal/mol | 49.8 °C
58 | GTCGTCGCGAAAGCGGAC (((..(((....)))))) | -10.6 kcal/mol | 46.5 °C
59 | GTCGTCGGAAACGACAAC ((.((((....)))).)) | -13 kcal/mol | 47.4 °C
60 | GTCGTCGGAAACGATGGC (.(.(((....))).).) | -25.4 kcal/mol | 46.2 °C
61 | GTCGTGACGAAAGTCGAC (((..(((....)))))) | -16.6 kcal/mol | 46.3 °C
62 | GTCGTGGCGAAAGCCGAC (((..(((....)))))) | -17.2 kcal/mol | 54.6 °C
63 | GTCGTGGGAAACTGCGAC ((((..(....)..)))) | -18.5 kcal/mol | 46.9 °C
64 | GTCGTTCGAAAGAATGAC (((.(((....))).))) | -42.1 kcal/mol | 54.9 °C
65 | GTCGTTGGAAACAATGAC (((.(((....))).))) | -32.5 kcal/mol | 48.3 °C
66 | GTCGTTGGAAACAGCGAC ((((.((....)).)))) | -37.5 kcal/mol | 52.4 °C
67 | GTCGTTGGAAACGATGAC (((.(.(....).).))) | -13.5 kcal/mol | 49 °C
68 | GTCGTTTCGAAAGAAGAC (((..(((....)))))) | -14 kcal/mol | 28.9 °C
69 | GTCTAAGCGAAAGCTGAC (((..(((....)))))) | -17.2 kcal/mol | 43.1 °C

Row | Sequence | folding enthalpy [1] | Tm [2]
70 | GTCTAAGGAAACTTAGAC (((((((....))))))) | -41.9 kcal/mol | 51.5 °C
71 | GTCTACGAAAGTAACGAC ((((((....)))..))) | -16.4 kcal/mol | 31.3 °C
72 | GTCTACGAAAGTACAGAC ((((((....)))..))) | -18.1 kcal/mol | 33.4 °C
73 | GTCTACGAAAGTACGGAC ((((((....)))..))) | -12.1 kcal/mol | 34.1 °C
74 | GTCTACGGAAACGCAGAC ((((.((....)).)))) | -35 kcal/mol | 45.1 °C
75 | GTCTACGGAAACGTAAAC ((.((((....)))).)) | -14.4 kcal/mol | 27.7 °C
76 | GTCTAGAAATAGAC (((((....))))) | -14.9 kcal/mol | 40.5 °C
77 | GTCTAGACGAAAGTCGAC (((..(((....)))))) | -13.1 kcal/mol | 39.6 °C
78 | GTCTAGGCGAAAGCCGAC (((..(((....)))))) | -10.8 kcal/mol | 44.5 °C
79 | GTCTATGCGAAAGCAGAC (((..(((....)))))) | -16.9 kcal/mol | 42.1 °C
80 | GTCTATTCGAAAGAAGAC (((..(((....)))))) | -8.48 kcal/mol | 23.8 °C
81 | GTCTCACCGAAAGGTGAC (((..(((....)))))) | -7.93 kcal/mol | 36.1 °C
82 | GTCTCACGAAAGTGCGAC (((.(((....))).))) | -38.7 kcal/mol | 50.3 °C
83 | GTCTCACGAAAGTGGGAC (((.(((....))).))) | -41.5 kcal/mol | 60.3 °C
84 | GTCTCAGCGAAAGCTGAC (((..(((....)))))) | -8.27 kcal/mol | 36.2 °C
85 | GTCTCCGAAAGGACTGAC ((((((....)))..))) | -14.6 kcal/mol | 34.4 °C
86 | GTCTCCGAAAGGAGCGAC ((((((....)))..))) | -16.1 kcal/mol | 53.9 °C
87 | GTCTCCGAAAGGAGGAC ((((((....))).))) | -16.4 kcal/mol | 50.8 °C
88 | GTCTCCGGAAACGGAGGC (.(((((....))))).) | -25.2 kcal/mol | 61.7 °C
89 | GTCTCGCGAAAGCGTGAC (((.(((....))).))) | -28.6 kcal/mol | 60.7 °C
90 | GTCTCTACGAAAGTAGAC (((..(((....)))))) | -11.2 kcal/mol | 33.2 °C
91 | GTCTCTGAAAAGAGAC ((((((....)))))) | -33.4 kcal/mol | 58.1 °C
